Assay results taken from ChEMBL document CHEMBL4732199, “Potent and orally bioavailable CDK8 inhibitors: Design, synthesis, structure-activity relationship analysis and biological evaluation” (Eur J Med Chem, 2021).
The source made the active and inactive calls. The calls are words filed in the database; no cut-off is given here.

Assays:
MV4-11 = assay: Growth inhibition of human MV4-11 cells after 72 hrs by resazurin staining based assay; format: functional
Summary of the method: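 MV4-11 leukaemia cells grown in medium with 10% FBS at 37 °C, 5% CO2. Growth was read by a 72-h resazurin viability assay. GI50 was obtained by nonlinear regression and reported as mean ± standard deviation of at least two replicates.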

CDK8/Cyclin C = CDK8/Cyclin C (Homo sapiens, UniProt P49336); assay: Inhibition of CDK8/cyclin C (unknown origin) using RBER-IRStide as substrate incubated for 60 mins in presence of [gamma33P]ATP by scintillation counting method; format: protein-complex assay
CDK8/Cyclin C, sequence (P49336 whole entry): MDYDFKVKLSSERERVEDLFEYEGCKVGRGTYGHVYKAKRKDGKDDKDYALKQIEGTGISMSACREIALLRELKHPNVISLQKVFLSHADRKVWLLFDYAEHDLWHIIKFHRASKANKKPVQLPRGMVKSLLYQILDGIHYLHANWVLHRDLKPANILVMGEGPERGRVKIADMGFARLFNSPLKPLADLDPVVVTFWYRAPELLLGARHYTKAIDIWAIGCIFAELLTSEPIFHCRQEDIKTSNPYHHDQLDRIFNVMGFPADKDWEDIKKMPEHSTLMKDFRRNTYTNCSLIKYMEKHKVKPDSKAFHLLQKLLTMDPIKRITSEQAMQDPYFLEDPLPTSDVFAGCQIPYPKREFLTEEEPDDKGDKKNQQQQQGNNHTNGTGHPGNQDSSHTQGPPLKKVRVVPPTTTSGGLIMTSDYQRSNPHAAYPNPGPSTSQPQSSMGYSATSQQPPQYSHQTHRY
CDK8/Cyclin C, sequence (P24863 whole entry, further chain): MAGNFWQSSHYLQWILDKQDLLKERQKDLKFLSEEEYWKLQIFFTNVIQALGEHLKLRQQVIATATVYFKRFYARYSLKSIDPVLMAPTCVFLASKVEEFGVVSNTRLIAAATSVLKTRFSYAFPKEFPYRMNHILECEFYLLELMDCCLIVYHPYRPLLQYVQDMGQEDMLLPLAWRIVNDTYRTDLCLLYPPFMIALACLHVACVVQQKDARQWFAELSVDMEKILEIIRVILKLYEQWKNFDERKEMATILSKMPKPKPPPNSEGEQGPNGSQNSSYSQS

[1] = molecular target: T1, Cyclin-dependent kinase 5/CDK5 activator 1 (Homo sapiens) (UniProt Q00535+Q15078); assay: Inhibition of CDK5/p35 (unknown origin) at 1 uM; format: protein-complex assay
T1 sequence (Q00535 whole entry): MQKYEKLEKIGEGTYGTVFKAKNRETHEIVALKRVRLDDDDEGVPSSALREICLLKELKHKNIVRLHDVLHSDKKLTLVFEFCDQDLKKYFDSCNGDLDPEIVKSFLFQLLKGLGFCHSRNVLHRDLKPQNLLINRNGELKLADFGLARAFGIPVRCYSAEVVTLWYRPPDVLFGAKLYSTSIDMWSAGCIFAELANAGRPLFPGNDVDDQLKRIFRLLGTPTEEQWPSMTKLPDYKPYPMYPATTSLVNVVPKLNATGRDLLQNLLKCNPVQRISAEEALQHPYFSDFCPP
T1 sequence (Q15078 99-307 partner limits assumed): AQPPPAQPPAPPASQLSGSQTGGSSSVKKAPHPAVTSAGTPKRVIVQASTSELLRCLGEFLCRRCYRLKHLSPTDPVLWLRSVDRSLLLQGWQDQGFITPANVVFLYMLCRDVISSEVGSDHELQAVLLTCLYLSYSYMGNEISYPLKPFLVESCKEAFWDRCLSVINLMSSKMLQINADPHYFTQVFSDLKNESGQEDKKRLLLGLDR
Summary of the method: (§1)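 Residual activity of each kinase with compound at 1 µM, measured in a contracted radioisotope-based kinase profiling assay and expressed as % kinase activity remaining.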

[2] = molecular target: CDK6/cyclin D3 (Homo sapiens) (UniProt P30281+Q00534); assay: Inhibition of CDK6/cyclin-D3 (unknown origin) at 1 uM; format: protein-complex assay; summary of the method: as §1
[3] = molecular target: CDK3/Cyclin E (Homo sapiens) (UniProt P24864+Q00526); assay: Inhibition of CDK3/cyclin-E (unknown origin) at 1 uM; format: protein-complex assay; summary of the method: as §1
[4] = molecular target: Cyclin-dependent kinase 4/cyclin D1 (Homo sapiens) (UniProt P11802+P24385); assay: Inhibition of CDK4/cyclin-D1 (unknown origin) at 1 uM; format: protein-complex assay; summary of the method: as §1
[5] = molecular target: CDK17/Cyclin-Y (Homo sapiens) (UniProt Q00537+Q8ND76); assay: Inhibition of CDK17/Cyclin Y (unknown origin) at 1 uM; format: protein-complex assay; summary of the method: as §1
CDK17/Cyclin-Y (Homo sapiens), sequence (Q00537 whole entry): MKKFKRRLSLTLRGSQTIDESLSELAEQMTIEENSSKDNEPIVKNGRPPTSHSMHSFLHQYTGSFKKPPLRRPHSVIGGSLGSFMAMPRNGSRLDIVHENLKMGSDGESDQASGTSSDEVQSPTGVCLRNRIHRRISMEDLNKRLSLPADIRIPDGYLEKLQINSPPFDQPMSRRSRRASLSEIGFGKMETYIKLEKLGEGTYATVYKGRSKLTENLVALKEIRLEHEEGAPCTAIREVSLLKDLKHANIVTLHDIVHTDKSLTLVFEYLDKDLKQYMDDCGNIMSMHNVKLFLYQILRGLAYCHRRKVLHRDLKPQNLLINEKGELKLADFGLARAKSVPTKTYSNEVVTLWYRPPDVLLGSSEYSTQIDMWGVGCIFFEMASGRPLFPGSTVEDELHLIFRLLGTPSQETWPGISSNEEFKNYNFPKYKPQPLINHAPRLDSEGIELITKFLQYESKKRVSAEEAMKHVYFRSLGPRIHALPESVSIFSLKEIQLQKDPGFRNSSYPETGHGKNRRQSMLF
CDK17/Cyclin-Y (Homo sapiens), sequence (Q8ND76 2-341 partner limits assumed): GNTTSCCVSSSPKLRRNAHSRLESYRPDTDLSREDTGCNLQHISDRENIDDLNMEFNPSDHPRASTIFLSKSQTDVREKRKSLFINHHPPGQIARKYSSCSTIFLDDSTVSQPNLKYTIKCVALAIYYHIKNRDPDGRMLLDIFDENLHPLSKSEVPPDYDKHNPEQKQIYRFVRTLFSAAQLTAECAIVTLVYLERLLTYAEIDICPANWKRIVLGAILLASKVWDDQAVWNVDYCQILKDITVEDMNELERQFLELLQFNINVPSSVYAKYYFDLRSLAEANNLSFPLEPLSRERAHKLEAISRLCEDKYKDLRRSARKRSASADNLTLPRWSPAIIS

COLO 205 = assay: Growth inhibition human COLO 205 cells after 72 hrs by resazurin or MTT assay; format: functional
Summary of the method: (§2)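 Tumour cell lines kept in RPMI-1640, DMEM or MEM with 10% FBS at 37 °C, 5% CO2, mycoplasma-free. Exposure lasted 72 h. Viability was read by MTT for adherent solid-tumour lines and by resazurin for suspension leukaemia lines. GI50 came from nonlinear regression, given as mean ± standard deviation of at least two replicates unless stated otherwise.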

[6] = tested on: Glycogen synthase kinase-3 alpha (Homo sapiens), P49840 [UNDEFINED MUTATION]; assay: Inhibition of human GSKalpha S449A mutant (2 to 3nd residues) at 1 uM using YRRAAVPPSPSLSRHSSPHQS(p) EDEEE as substrate incubated for 40 mins in presence of [gamma-33P]-ATP by scintillation counting method relative to control
Glycogen synthase kinase-3 alpha (Homo sapiens), P49840 [UNDEFINED MUTATION], sequence (P49840 whole entry, looked up, stated change not applied): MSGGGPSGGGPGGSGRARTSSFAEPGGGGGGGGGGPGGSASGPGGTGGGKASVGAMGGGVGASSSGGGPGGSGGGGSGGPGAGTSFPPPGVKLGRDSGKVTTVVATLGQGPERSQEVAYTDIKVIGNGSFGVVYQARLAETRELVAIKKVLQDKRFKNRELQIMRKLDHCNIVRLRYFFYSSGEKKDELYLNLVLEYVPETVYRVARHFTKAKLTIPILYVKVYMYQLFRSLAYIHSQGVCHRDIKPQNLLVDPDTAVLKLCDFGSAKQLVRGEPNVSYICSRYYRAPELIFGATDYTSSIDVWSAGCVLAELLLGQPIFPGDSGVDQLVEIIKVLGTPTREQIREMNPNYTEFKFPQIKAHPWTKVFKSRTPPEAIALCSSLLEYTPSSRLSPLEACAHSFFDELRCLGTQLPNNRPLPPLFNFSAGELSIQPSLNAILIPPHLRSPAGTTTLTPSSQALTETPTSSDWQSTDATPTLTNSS
Summary of the method: (§3)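 Single-point screen of residual kinase activity (%) at 1 µM compound. Run as a contract radiometric [γ-33P]-ATP kinase assay, either the KinaseProfiler service or the HotSpot assay. ATP was set at the experimentally determined Km(ATP) of each kinase.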

PANC-1 = assay: Growth inhibition human PANC-1 cells after 72 hrs by resazurin or MTT assay; format: functional; summary of the method: as §2
[7] = molecular target: T1, Cyclin-dependent kinase 5/CDK5 activator 1 (Homo sapiens); assay: Inhibition of CDK5/p25 (unknown origin) at 1 uM; format: protein-complex assay; summary of the method: as §1
[8] = molecular target: CDK2/Cyclin A2 (Homo sapiens) (UniProt P24941+P20248); assay: Inhibition of CDK2/cyclin-A (unknown origin) at 1 uM; format: protein-complex assay; summary of the method: as §1
MDA-MB-453 = assay: Growth inhibition human MDA-MB-453 cells after 72 hrs by resazurin or MTT assay; format: functional; summary of the method: as §2
[9] = molecular target: Glycogen synthase kinase-3 beta (Homo sapiens, UniProt P49841); assay: Inhibition of human GSKbeta H350L mutant (2 to 3nd residues) using YRRAAVPPSPSLSRHSSPHQS(p) EDEEE as substrate incubated for 40 mins in presence of [gamma-33P]-ATP by scintillation counting method
Glycogen synthase kinase-3 beta, sequence (P49841 whole entry): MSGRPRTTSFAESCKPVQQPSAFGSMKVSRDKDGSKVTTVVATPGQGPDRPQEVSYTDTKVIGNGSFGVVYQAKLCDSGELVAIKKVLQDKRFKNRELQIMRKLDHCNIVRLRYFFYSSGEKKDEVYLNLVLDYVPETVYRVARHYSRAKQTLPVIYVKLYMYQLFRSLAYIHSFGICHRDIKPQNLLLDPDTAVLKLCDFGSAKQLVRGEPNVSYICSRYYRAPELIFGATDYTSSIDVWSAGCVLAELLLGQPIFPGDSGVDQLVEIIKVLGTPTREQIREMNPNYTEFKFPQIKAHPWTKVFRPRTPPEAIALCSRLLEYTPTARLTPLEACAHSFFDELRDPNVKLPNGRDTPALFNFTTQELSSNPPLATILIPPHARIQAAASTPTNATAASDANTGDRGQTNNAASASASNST
Summary of the method: (§4)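 Outsourced radioisotope (HotSpot) kinase assay run by a contract lab, with ATP at the kinase's Km(ATP). The IC50 was converted to an apparent Ki by the Cheng-Prusoff equation, Ki = IC50/(1+[ATP]/Km(ATP)), using the experimentally determined Km(ATP).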

HCT-116 = assay: Growth inhibition human HCT-116 cells after 72 hrs by resazurin or MTT assay; format: functional; summary of the method: as §2
[10] = molecular target: CDK9/cyclin T1 (Homo sapiens) (UniProt O60563+P50750); assay: Inhibition of CDK9/Cyclin T1 (unknown origin) at 1 uM relative to control; format: protein-complex assay; summary of the method: as §1
MDA-MB-231 = assay: Growth inhibition human MDA-MB-231 cells after 72 hrs by resazurin or MTT assay; format: functional; summary of the method: as §2
[11] = tested on: Glycogen synthase kinase-3 beta (Homo sapiens), P49841 [UNDEFINED MUTATION]; assay: Inhibition of human GSKbeta H350L mutant (2 to 3nd residues) at 1 uM using YRRAAVPPSPSLSRHSSPHQS(p) EDEEE as substrate incubated for 40 mins in presence of [gamma-33P]-ATP by scintillation counting method relative to control; summary of the method: as §3
Glycogen synthase kinase-3 beta (Homo sapiens), P49841 [UNDEFINED MUTATION], sequence (P49841 whole entry, looked up, stated change not applied): as the sequence (P49841 whole entry) above

T47D = assay: Growth inhibition human T47D cells after 72 hrs by resazurin or MTT assay; format: functional; summary of the method: as §2
[12] = Growth inhibition human WI38 cells after 72 hrs by resazurin or MTT assay; format: cell-based; conditions: WI-38 cells
U-937 = assay: Growth inhibition human U-937 cells after 72 hrs by resazurin or MTT assay; format: functional; summary of the method: as §2
MOLM-13 = assay: Growth inhibition human MOLM-13 cells after 72 hrs by resazurin or MTT assay; format: functional; summary of the method: as §2
[13] = molecular target: T2, Protein kinase C theta type (Homo sapiens, UniProt Q04759); assay: Inhibition of human full length PKCtheta using histone H1 as substrate incubated for 40 mins in presence of [gamma-33P]-ATP by scintillation counting method
Summary of the method: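 IC50 measured in a contracted radiometric kinase assay with ATP at the experimentally determined Km(ATP) of each kinase. Apparent Ki was derived by Cheng-Prusoff: Ki = IC50/(1+[ATP]/Km(ATP)).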
Target sequence in this assay (Q04759 whole entry): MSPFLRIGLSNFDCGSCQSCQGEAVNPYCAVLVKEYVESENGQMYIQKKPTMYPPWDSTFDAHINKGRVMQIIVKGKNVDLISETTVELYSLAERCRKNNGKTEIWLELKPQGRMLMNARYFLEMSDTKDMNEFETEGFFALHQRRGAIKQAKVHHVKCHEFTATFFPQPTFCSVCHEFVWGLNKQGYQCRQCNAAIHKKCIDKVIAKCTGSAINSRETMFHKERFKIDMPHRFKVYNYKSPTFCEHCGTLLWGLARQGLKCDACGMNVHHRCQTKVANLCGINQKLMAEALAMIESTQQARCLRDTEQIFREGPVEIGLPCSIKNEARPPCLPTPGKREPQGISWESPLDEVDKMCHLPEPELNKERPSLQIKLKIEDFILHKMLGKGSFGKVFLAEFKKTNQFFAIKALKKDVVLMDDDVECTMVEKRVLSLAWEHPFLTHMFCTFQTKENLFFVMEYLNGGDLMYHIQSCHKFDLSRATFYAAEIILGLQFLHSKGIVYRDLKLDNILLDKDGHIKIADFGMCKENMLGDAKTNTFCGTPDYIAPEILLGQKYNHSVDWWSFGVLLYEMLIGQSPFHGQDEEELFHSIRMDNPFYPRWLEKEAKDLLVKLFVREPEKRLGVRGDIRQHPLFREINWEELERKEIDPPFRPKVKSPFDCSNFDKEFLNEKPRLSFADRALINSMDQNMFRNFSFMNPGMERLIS

[14] = Inhibition of CYP4501A in human liver microsomes using ethoxyresorufin O-deethylation as substrate by LC-MS/MS analysis
[15] = molecular target: Glycogen synthase kinase-3 alpha (Homo sapiens, UniProt P49840); assay: Inhibition of human GSKalpha S449A mutant (2 to 3nd residues) using YRRAAVPPSPSLSRHSSPHQS(p) EDEEE as substrate incubated for 40 mins in presence of [gamma-33P]-ATP by scintillation counting method; summary of the method: as §4
Glycogen synthase kinase-3 alpha, sequence (P49840 whole entry): as the sequence (P49840 whole entry, looked up, stated change not applied) above

[16] = molecular target: Cyclin-Y/Cyclin-dependent kinase 16 (Homo sapiens) (UniProt Q00536+Q8ND76); assay: Inhibition of CDK16/Cyclin Y (unknown origin) at 1 uM; format: protein-complex assay; summary of the method: as §1
[17] = molecular target: Cyclin-dependent kinase 14/Cyclin-Y (Homo sapiens) (UniProt O94921+Q8ND76); assay: Inhibition of CDK14/Cyclin Y (unknown origin) at 1 uM; format: protein-complex assay; summary of the method: as §1
[18] = molecular target: T2, Protein kinase C theta type; assay: Inhibition of human full length PKCtheta at 1 uM using histone H1 as substrate incubated for 40 mins in presence of [gamma-33P]-ATP by scintillation counting method relative to control; summary of the method: as §3
Target sequence in this assay (Q04759 whole entry, looked up): as the sequence (Q04759 whole entry) above

HT-29 = assay: Growth inhibition human HT-29 cells after 72 hrs by resazurin or MTT assay; format: functional; summary of the method: as §2
[19] = molecular target: CDK7/Cyclin H/MNAT1 (Homo sapiens) (UniProt P51946+P50613+P51948); assay: Inhibition of CDK7/cyclin H/MNAT1 (unknown origin) at 1 uM; format: protein-complex assay; summary of the method: as §1
[20] = molecular target: Cyclin-dependent kinase 1/cyclin B1 (Homo sapiens) (UniProt P06493+P14635); assay: Inhibition of CDK1/cyclin-B (unknown origin) at 1 uM relative to control; format: protein-complex assay; summary of the method: as §1
Cyclin-dependent kinase 1/cyclin B1 (Homo sapiens), sequence (P06493 whole entry, looked up): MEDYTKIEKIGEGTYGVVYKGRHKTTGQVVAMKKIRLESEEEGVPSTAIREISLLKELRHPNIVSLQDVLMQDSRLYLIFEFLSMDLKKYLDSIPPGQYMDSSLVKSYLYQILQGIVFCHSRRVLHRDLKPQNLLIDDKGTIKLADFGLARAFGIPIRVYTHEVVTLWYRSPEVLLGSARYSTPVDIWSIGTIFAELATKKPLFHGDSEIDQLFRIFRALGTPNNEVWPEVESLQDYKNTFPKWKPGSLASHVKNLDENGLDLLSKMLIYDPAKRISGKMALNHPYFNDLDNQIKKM
Cyclin-dependent kinase 1/cyclin B1 (Homo sapiens), sequence (P14635 whole entry, looked up): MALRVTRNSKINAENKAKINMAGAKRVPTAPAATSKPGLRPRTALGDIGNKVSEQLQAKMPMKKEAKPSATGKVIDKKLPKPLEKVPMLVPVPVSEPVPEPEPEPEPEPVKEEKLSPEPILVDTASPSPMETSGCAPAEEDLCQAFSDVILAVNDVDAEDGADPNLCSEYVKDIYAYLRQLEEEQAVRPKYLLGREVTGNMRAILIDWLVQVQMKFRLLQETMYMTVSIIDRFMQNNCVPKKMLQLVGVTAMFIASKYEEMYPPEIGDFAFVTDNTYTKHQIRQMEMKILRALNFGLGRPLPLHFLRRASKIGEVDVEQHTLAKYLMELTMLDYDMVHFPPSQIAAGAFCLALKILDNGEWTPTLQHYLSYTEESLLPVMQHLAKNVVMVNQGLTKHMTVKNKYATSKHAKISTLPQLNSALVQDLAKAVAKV

A2780 = assay: Growth inhibition human A2780 cells after 72 hrs by resazurin or MTT assay; format: functional; summary of the method: as §2
MCF7 = assay: Growth inhibition human MCF7 cells after 72 hrs by resazurin or MTT assay; format: functional; summary of the method: as §2
[21] = molecular target: CDK18/Cyclin Y (Homo sapiens) (UniProt Q07002+Q8ND76); assay: Inhibition of CDK18/Cyclin Y (unknown origin) at 1 uM; format: protein-complex assay; summary of the method: as §1

## Cn1ncc2c(-c3cncc(Cl)c3N3CCC4(CCNC4=O)CC3)cccc21
MV4-11
  GI50: 27.7 µM
CDK8/Cyclin C
  Ki: 0.458 µM

## O=C1NCCC12CCN(c1c(Cl)cncc1-c1cc3ccccc3s1)CC2
[1]
  inhibition: inactive
[2]
  inhibition: inactive
[3]
  inhibition: inactive
[4]
  inhibition: inactive
[5]
  inhibition: inactive
COLO 205
  GI50: > 50 µM
[6]
  inhibition: > 50%
PANC-1
  GI50: > 50 µM
[7]
  inhibition: inactive
[8]
  inhibition: inactive
MV4-11
  GI50: 0.58 µM
MDA-MB-453
  GI50: 17.4 µM
[9]
  Ki: 0.018 µM
HCT-116
  GI50: 42.7 µM
[10]
  inhibition: inactive
MDA-MB-231
  GI50: 34.2 µM
[11]
  inhibition: > 50%
T47D
  GI50: 17.9 µM
CDK8/Cyclin C
  Ki: 0.014 µM
[12]
  GI50 at 72 h: 35 µM
U-937
  GI50: 2.69 µM
MOLM-13
  GI50: 5.81 µM
[13]
  Ki: 0.134 µM
[14]
  IC50: 16.6 µM
[15]
  Ki: 0.043 µM
[16]
  inhibition: inactive
[17]
  inhibition: inactive
[18]
  inhibition: > 50%
HT-29
  GI50: 29.3 µM
[19]
  inhibition: inactive
[20]
  inhibition: inactive
A2780
  GI50: 17.6 µM
MCF7
  GI50: > 50 µM
[21]
  inhibition: inactive

## Cn1c(-c2cncc(Cl)c2N2CCC3(CCNC3=O)CC2)cc2ccccc21
MV4-11
  GI50: 10.1 µM
CDK8/Cyclin C
  Ki: 0.079 µM

## Cn1cc(-c2ccc(-c3cncc(Cl)c3-n3ccc(C(=O)O)c3)cc2)cn1
MV4-11
  GI50: 87.1 µM
CDK8/Cyclin C
  Ki: 4.19 µM

## O=C1NCCC12CCN(c1c(Cl)cncc1-c1cccc3c1oc1ccccc13)CC2
MV4-11
  GI50: 6.68 µM
CDK8/Cyclin C
  Ki: 0.016 µM

## O=C1NCCC12CCN(c1c(Cl)cncc1-c1cnn(Cc3ccccc3)c1)CC2
MV4-11
  GI50: 5.34 µM
CDK8/Cyclin C
  Ki: 0.346 µM

## O=C1NCCC12CCN(c1c(Cl)cncc1-c1cccc3cccnc13)CC2
MV4-11
  GI50: 9.15 µM
CDK8/Cyclin C
  Ki: 0.114 µM

## O=C1NCCC12CCN(c1c(Cl)cncc1-c1c[nH]c3ncccc13)CC2
MV4-11
  GI50: 7.82 µM
CDK8/Cyclin C
  Ki: 0.05 µM

## O=C1NCCC12CCN(c1c(Cl)cncc1-c1cncc3ccccc13)CC2
MV4-11
  GI50: 7.55 µM
CDK8/Cyclin C
  Ki: 0.066 µM

## CC(C)(C)OC(=O)N1CCC(n2cc(-c3cncc(Cl)c3N3CCC4(CCNC4=O)CC3)cn2)CC1
MV4-11
  GI50: 12.2 µM
CDK8/Cyclin C
  Ki: 0.7 µM

## O=C1NCCC12CCN(c1c(Cl)cncc1-c1cccc3ncccc13)CC2
MV4-11
  GI50: 3.65 µM
CDK8/Cyclin C
  Ki: 0.022 µM

## Cn1cc(-c2ccc(-c3cncc(Cl)c3-n3ccc(C(N)=O)c3)cc2)cn1
MV4-11
  GI50: 9.58 µM
CDK8/Cyclin C
  Ki: 1.09 µM

## O=C1NCCC12CCN(c1c(Cl)cncc1-c1c[nH]c3ccccc13)CC2
MV4-11
  GI50: 8.77 µM
CDK8/Cyclin C
  Ki: 0.056 µM

## O=C1NCCC12CCN(c1c(Cl)cncc1-c1cccc3cnccc13)CC2
MV4-11
  GI50: 62.3 µM
CDK8/Cyclin C
  Ki: 0.052 µM

## O=C1NCCC12CCN(c1c(Cl)cncc1-c1cccc3ccccc13)CC2
MV4-11
  GI50: 0.82 µM
CDK8/Cyclin C
  Ki: 0.016 µM
